According to ChEMBL document CHEMBL1145100, “Structure-activity relationship of imidazo[1,2-a]pyridines as ligands for detecting beta-amyloid plaques in the brain” (J Med Chem, 2003):

Legend:
Mus musculus [1] = test: Biodistribution of radioactivity in normal mice (ICR) liver after 2 hours of intravenous injection of [125I]-16(IMPY); format: ADME, organism-based; conditions: in vivo
In short: (§1)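 Male ICR mice, 2-3 months old, 20-30 g, under ether anesthesia, given 0.15 mL of 0.1% bovine serum albumin solution containing the [125I] tracer into the tail vein. Killed by cardiac excision at set times after injection. Organs removed and weighed, then gamma-counted. % dose per organ computed against diluted aliquots of the injected material.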

Mus musculus [2] = test: Biodistribution of radioactivity in normal mice (ICR) spleen after 6 hours of intravenous injection of [125I]-16(IMPY); format: ADME, organism-based; conditions: in vivo; in short: as §1
Mus musculus [3] = test: Biodistribution of radioactivity in normal mice (ICR) spleen after 2 minutes of intravenous injection of [125I]-16(IMPY); format: ADME, organism-based; conditions: in vivo; in short: as §1
Mus musculus [4] = test: Biodistribution of radioactivity in normal mice (ICR) skin after 24 hours of intravenous injection of [125I]-16(IMPY); format: ADME, organism-based, Zone of skin; conditions: in vivo; in short: as §1
Mus musculus [5] = test: Biodistribution of radioactivity in normal mice (ICR) kidney after 24 hours of intravenous injection of [125I]-16(IMPY); format: ADME, organism-based; conditions: in vivo; in short: as §1
Mus musculus [6] = test: Biodistribution of radioactivity in normal mice (ICR) spleen after 24 hours of intravenous injection of [125I]-16(IMPY); format: ADME, organism-based; conditions: in vivo; in short: as §1
Mus musculus [7] = test: Biodistribution of radioactivity in normal mice (ICR) brain after 30 minutes of intravenous injection of [125I]-16(IMPY); format: ADME, organism-based; conditions: in vivo, 0.5 h; in short: as §1
Mus musculus [8] = test: Biodistribution of radioactivity in normal mice (ICR) muscle after 1 hr of intravenous injection of [125I]-16(IMPY); format: ADME, organism-based, Muscle tissue; conditions: in vivo; in short: as §1
Mus musculus [9] = test: Biodistribution of radioactivity in normal mice blood after 24 hours of intravenous injection of [125I]-16(IMPY); format: ADME, organism-based; conditions: in vivo
In short: (§2)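 Male ICR mice (2-3 months old, 20-30 g) under ether anesthesia; 0.15 mL of 0.1% bovine serum albumin solution containing the iodine-125 tracer injected into the tail vein. Mice killed by cardiac excision at set times. Organs removed, weighed and gamma-counted. Percent dose per organ derived against diluted aliquots of the injectate.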

Mus musculus [10] = test: Biodistribution of radioactivity in normal mice (ICR) kidney after 2 hours of intravenous injection of [125I]-16(IMPY); format: ADME, organism-based; conditions: in vivo; in short: as §1
Mus musculus [11] = test: Biodistribution of radioactivity in normal mice (ICR) brain after 1 hour of intravenous injection of [125I]-16(IMPY); format: ADME, organism-based; conditions: in vivo; in short: as §1
Mus musculus [12] = test: Biodistribution of radioactivity in normal mice (ICR) spleen after 2 hours of intravenous injection of [125I]-16(IMPY); format: ADME, organism-based; conditions: in vivo; in short: as §1
Mus musculus [13] = test: Biodistribution of radioactivity in normal mice (ICR) muscle after 6 hours of intravenous injection of [125I]-16(IMPY); format: ADME, organism-based, Muscle tissue; conditions: in vivo; in short: as §1
Mus musculus [14] = test: Biodistribution of radioactivity in normal mice (ICR) kidney after 1 hour of intravenous injection of [125I]-16(IMPY); format: ADME, organism-based; conditions: in vivo; in short: as §1
Mus musculus [15] = test: Biodistribution of radioactivity in normal mice (ICR) brain after 2 hours of intravenous injection of [125I]-16(IMPY); format: ADME, organism-based; conditions: in vivo; in short: as §1
Mus musculus [16] = test: Biodistribution of radioactivity in normal mice (ICR) kidney after 2 minutes of intravenous injection of [125I]-16(IMPY); format: ADME, organism-based; conditions: in vivo; in short: as §1
Mus musculus [17] = test: Biodistribution of radioactivity in normal mice (ICR) liver after 24 hours of intravenous injection of [125I]-16(IMPY); format: ADME, organism-based; conditions: in vivo; in short: as §1
Mus musculus [18] = test: Biodistribution of radioactivity in normal mice (ICR) skin after 1 hour of intravenous injection of [125I]-16(IMPY); format: ADME, organism-based, Zone of skin; conditions: in vivo; in short: as §1
Mus musculus [19] = test: Biodistribution of radioactivity in normal mice (ICR) muscle after 2 minutes of intravenous injection of [125I]-16(IMPY); format: ADME, organism-based, Muscle tissue; conditions: in vivo; in short: as §1
Mus musculus [20] = test: Biodistribution of radioactivity in normal mice (ICR) liver after 1 hour of intravenous injection of [125I]-16(IMPY); format: ADME, organism-based; conditions: in vivo; in short: as §1
Mus musculus [21] = test: Biodistribution of radioactivity in normal mice blood after 6 hours of intravenous injection of [125I]-16(IMPY); format: ADME, organism-based; conditions: in vivo; in short: as §2
Mus musculus [22] = test: Biodistribution of radioactivity in normal mice blood after 2 minutes of intravenous injection of [125I]-16(IMPY); format: ADME, organism-based; conditions: in vivo; in short: as §2
Mus musculus [23] = test: Biodistribution of radioactivity in normal mice (ICR) spleen after 1 hour of intravenous injection of [125I]-16(IMPY); format: ADME, organism-based; conditions: in vivo; in short: as §1
Mus musculus [24] = test: Biodistribution of radioactivity in normal mice (ICR) skin after 30 minutes of intravenous injection of [125I]-16(IMPY); format: ADME, organism-based, Zone of skin; conditions: in vivo, 0.5 h; in short: as §1
Mus musculus [25] = test: Biodistribution of radioactivity in normal mice (ICR) brain after 2 minutes of intravenous injection of [125I]-16(IMPY); format: ADME, organism-based; conditions: in vivo; in short: as §1
Mus musculus [26] = test: Biodistribution of radioactivity in normal mice (ICR) liver after 30 minutes of intravenous injection of [125I]-16(IMPY); format: ADME, organism-based; conditions: in vivo, 0.5 h; in short: as §1
Mus musculus [27] = test: Biodistribution of radioactivity in normal mice (ICR) lung after 6 hours of intravenous injection of [125I]-16(IMPY); format: ADME, organism-based; conditions: in vivo; in short: as §1

CN(C)c1ccc(-c2cn3cc(I)ccc3n2)cc1
Dose/organ (Mus musculus [1]): 2.9%
Dose/organ (Mus musculus [2]): 0.04%
Dose/organ (Mus musculus [3]): 0.4%
Dose/organ (Mus musculus [4]): 0.22%
Dose/organ (Mus musculus [5]): 0.05%
Dose/organ (Mus musculus [6]): 0.01%
Dose/organ (Mus musculus [7]): 0.26%
Dose/organ (Mus musculus [8]): 5.03%
Dose/organ (Mus musculus [9]): 0.18%
Dose/organ (Mus musculus [10]): 0.53%
Dose/organ (Mus musculus [11]): 0.21%
Dose/organ (Mus musculus [12]): 0.05%
Dose/organ (Mus musculus [13]): 1.46%
Dose/organ (Mus musculus [14]): 1.17%
Dose/organ (Mus musculus [15]): 0.14%
Dose/organ (Mus musculus [16]): 4.75%
Dose/organ (Mus musculus [17]): 0.61%
Dose/organ (Mus musculus [18]): 4.28%
Dose/organ (Mus musculus [19]): 13.8%
Dose/organ (Mus musculus [20]): 5.88%
Dose/organ (Mus musculus [21]): 1.4%
Dose/organ (Mus musculus [22]): 6.41%
Dose/organ (Mus musculus [23]): 0.08%
Dose/organ (Mus musculus [24]): 4.69%
Dose/organ (Mus musculus [25]): 2.88%
Dose/organ (Mus musculus [26]): 6.32%
Dose/organ (Mus musculus [27]): 0.12%
